Values after ≈ are worked out from the molar mass of the structure shown. Active and inactive are the calls of the source. The calls are words filed in the database; no cut-off is given here.
Experiments:
Escherichia coli [1] = assay: Antimicrobial activity against Escherichia coli ATCC […] after 24 hrs by disk diffusion method; format: functional
Method in brief: (§1)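 Zone of inhibition by disc diffusion against E. coli ATCC-25922, S. aureus ATCC-25923, P. aeruginosa ATCC-27853 and recultured Klebsiella pneumoniae.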

Staphylococcus aureus [2] = assay: Antimicrobial activity against Staphylococcus aureus ATCC 25923 after 24 hrs by disk diffusion method; format: functional; method in brief: as §1
Candida albicans [3] = assay: Antimicrobial activity against Candida albicans after 48 hrs by agar dilution method; format: functional
Method in brief: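 Candida albicans tested by agar dilution, with compounds in DMSO.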

Escherichia coli [4] = assay: Antimicrobial activity against Escherichia coli ATCC […] after 24 hrs by broth dilution method; format: functional
Method in brief: (§2)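 MIC by broth dilution: the lowest concentration (highest dilution) that arrested bacterial or fungal growth. Strains were E. coli ATCC-25922, S. aureus ATCC-25923, P. aeruginosa ATCC-27853 and C. albicans.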

Staphylococcus aureus [5] = assay: Antimicrobial activity against Staphylococcus aureus ATCC 25923 after 24 hrs by broth dilution method; format: functional; conditions: ATCC 25923, 24 h; method in brief: as §2
Candida albicans [6] = assay: Antimicrobial activity against Candida albicans after 48 hrs by broth dilution method; format: functional; method in brief: as §2
Pseudomonas aeruginosa [7] = assay: Antimicrobial activity against Pseudomonas aeruginosa ATCC 27853 at 100 ug/ml after 24 hrs by broth dilution method; format: functional, organism-based
Klebsiella pneumoniae [8] = assay: Antimicrobial activity against Klebsiella pneumoniae at 100 ug/ml after 24 hrs by broth dilution method; format: functional, organism-based
Klebsiella pneumoniae [9] = assay: Antimicrobial activity against Klebsiella pneumoniae after 24 hrs by disk diffusion method; format: functional; method in brief: as §1
Pseudomonas aeruginosa [10] = assay: Antimicrobial activity against Pseudomonas aeruginosa ATCC 27853 after 24 hrs by broth dilution method; format: functional; conditions: ATCC 27853, 24 h; method in brief: as §2
Klebsiella pneumoniae [11] = assay: Antimicrobial activity against Klebsiella pneumoniae after 24 hrs by broth dilution method
Pseudomonas aeruginosa [12] = assay: Antimicrobial activity against Pseudomonas aeruginosa ATCC 27853 after 24 hrs by disk diffusion method; format: functional; method in brief: as §1

| SMILES | MIC (Escherichia coli [4]) | MIC (Staphylococcus aureus [5]) | MIC (Candida albicans [6]) | MIC (Pseudomonas aeruginosa [10]) | diameter of the inhibition zone (DIZ) (Escherichia coli [1]) | diameter of the inhibition zone (DIZ) (Staphylococcus aureus [2]) | diameter of the inhibition zone (DIZ) (Candida albicans [3]) | Activity (Pseudomonas aeruginosa [7]) | Activity (Klebsiella pneumoniae [8]) | Zone of inhibition (Escherichia coli [1]; Escherichia coli, ATCC 2522, 24 h) | diameter of the inhibition zone (DIZ) (Staphylococcus aureus [2]; Staphylococcus aureus, ATCC 25923, 24 h) | Zone of inhibition (Klebsiella pneumoniae [9]; Klebsiella pneumoniae, 24 h) | MIC (Klebsiella pneumoniae [11]) | diameter of the inhibition zone (DIZ) (Pseudomonas aeruginosa [12]) | diameter of the inhibition zone (DIZ) (Klebsiella pneumoniae [9]) |
| --- | --- | --- | --- | --- | --- | --- | --- | --- | --- | --- | --- | --- | --- | --- | --- |
| O=C(/C=C/c1ccco1)c1ccc(Cl)[nH]1 | 12.5 mg/L (≈ 56.4 µM) | 25 mg/L (≈ 113 µM) | 100 mg/L (≈ 451 µM) | – | 16 mm | 15 mm | 10 mm | inactive | inactive | – | – | – | – | – | – |
| O=C(O)c1cn(C2CC2)c2cc(N3CCNCC3)c(F)cc2c1=O [CIPROFLOXACIN] | 1.06 mg/L (≈ 3.2 µM) | 1.56 mg/L (≈ 4.71 µM) | – | 3.12 mg/L (≈ 9.43 µM) | – | – | – | – | – | 25 mm | 20 mm | 26 mm | 1.56 mg/L (≈ 4.71 µM) | – | – |
| CN(C)c1ccc(/C=N/NC(=O)c2cc(Cl)c(Cl)[nH]2)cc1 | 6.25 mg/L (≈ 19.2 µM) | 12.5 mg/L (≈ 38.4 µM) | 12.5 mg/L (≈ 38.4 µM) | 25 mg/L (≈ 76.9 µM) | 22 mm | 15 mm | 22 mm | – | – | – | – | – | – | 15 mm | 12 mm |
| O=C(N/N=C/c1ccccc1)c1cc(Cl)c(Cl)[nH]1 | 12.5 mg/L (≈ 44.3 µM) | 3.12 mg/L (≈ 11.1 µM) | 12.5 mg/L (≈ 44.3 µM) | 50 mg/L (≈ 177 µM) | 11 mm | 16 mm | 23 mm | – | – | – | – | – | – | 18 mm | 17 mm |

More lines, main results first:

| MIC (Escherichia coli [4]) | MIC (Staphylococcus aureus [5]) | MIC (Candida albicans [6]) | MIC (Pseudomonas aeruginosa [10]) | SMILES | diameter of the inhibition zone (DIZ) (Escherichia coli [1]) | diameter of the inhibition zone (DIZ) (Staphylococcus aureus [2]) | diameter of the inhibition zone (DIZ) (Candida albicans [3]) | Activity (Pseudomonas aeruginosa [7]) | Activity (Klebsiella pneumoniae [8]) | Zone of inhibition (Escherichia coli [1]; Escherichia coli, ATCC 2522, 24 h) | diameter of the inhibition zone (DIZ) (Staphylococcus aureus [2]; Staphylococcus aureus, ATCC 25923, 24 h) | Zone of inhibition (Klebsiella pneumoniae [9]; Klebsiella pneumoniae, 24 h) | MIC (Klebsiella pneumoniae [11]) | diameter of the inhibition zone (DIZ) (Pseudomonas aeruginosa [12]) | diameter of the inhibition zone (DIZ) (Klebsiella pneumoniae [9]) |
| --- | --- | --- | --- | --- | --- | --- | --- | --- | --- | --- | --- | --- | --- | --- | --- |
| 25 mg/L (≈ 85.7 µM) | 25 mg/L (≈ 85.7 µM) | 100 mg/L (≈ 343 µM) | – | COc1ccc(/C=C/C(=O)c2ccc(Cl)[nH]2)cc1OC | 13 mm | 13 mm | 14 mm | inactive | inactive | – | – | – | – | – | – |
| 50 mg/L (≈ 191 µM) | 25 mg/L (≈ 95.5 µM) | 100 mg/L (≈ 382 µM) | – | COc1ccc(/C=C/C(=O)c2ccc(Cl)[nH]2)cc1 | 10 mm | 17 mm | 14 mm | inactive | inactive | – | – | – | – | – | – |
| 12.5 mg/L (≈ 42.2 µM) | 12.5 mg/L (≈ 42.2 µM) | 50 mg/L (≈ 169 µM) | 100 mg/L (≈ 338 µM) | COc1ccc(/C=C/C(=O)c2cc(Cl)c(Cl)[nH]2)cc1 | 13 mm | 20 mm | 12 mm | – | – | – | – | – | – | 17 mm | 18 mm |
